Results as given in ChEMBL document CHEMBL1129366, “Novel selective PDE IV inhibitors as antiasthmatic agents. Synthesis and biological activities of a series of 1-aryl-2,3-bis(hydroxymethyl)naphthalene lignans” (J Med Chem, 1996).
“And” between values parts separate entries of the source, which are not always exact repeats. Identical values can stand only once.

Legend:
Phosphodiesterase 4 = Phosphodiesterase 4 (Homo sapiens, UniProt P27815+Q08499+Q07343+Q08493); assay: Inhibition in vitro of Phosphodiesterase 4 activity isolated from guinea pig lung; assay type: protein assay, Cavia porcellus; details: target entry is the homologue from another species
In short: (§1)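 PDEs came from guinea pig cardiac ventricle (types I, III) and lung (types IV, V). Tissue was homogenized at pH 6.5 with protease inhibitors and spun at 25000G, and the supernatant was run on DEAE-Sephacrose with a 50–1000 mM sodium acetate gradient. Assay: 40 mM Tris-HCl pH 8.0, 5 mM MgCl2, 4 mM 2-mercaptoethanol, 1.0 μM [3H]cAMP or [3H]cGMP, 20 min at 30 °C, substrate hydrolysis ≤20%. Triplicates at 3–4 inhibitor levels; IC50 read graphically.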

Cavia porcellus [1] = assay: Change in heart rate in guinea pigs after 3 mg/kg intravenous dose; assay type: functional
In short: (§2)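 Anesthetized guinea pigs in the histamine bronchospasm setup, with spontaneous breathing abolished by gallamine triethiodide (5 mg/kg iv). Heart rate was taken by cardiography triggered on the ECG R wave (standard limb lead II). Test agent was suspended in saline with Tween 80 and given iv 1 min before histamine. The value is the post-dose rate minus the basal rate (basal 230–330 beats/min).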

Cavia porcellus [2] = assay: Reduced histamine-induced bronchoconstriction in anesthetized guinea pig at 3 mg/kg intravenous dose; assay type: functional
In short: (§3)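 Anesthetized guinea pigs immobilized with gallamine triethiodide (5 mg/kg iv) and artificially ventilated. Histamine dihydrochloride (2 μg/kg) given iv via the lateral saphenous vein at 10 min intervals. Compound suspended in saline with Tween 80, given iv 1 min before histamine. Pulmonary inflation pressure recorded as the bronchospasm index; result expressed as percent inhibition of histamine-induced bronchoconstriction.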

Phosphodiesterase 3 [3] = biological target: T1, Phosphodiesterase 3 (Homo sapiens, UniProt Q14432+Q13370); assay: Inhibition in vitro of Phosphodiesterase 3 isolated from guinea pig cardiac ventricle; assay type: protein assay, Cavia porcellus; details: target entry is the homologue from another species; in short: as §1
[4] = biological target: Phosphodiesterase 1 (Cavia porcellus); assay: Inhibition in vitro of Phosphodiesterase 1 isolated from guinea pig cardiac ventricle
Cavia porcellus [5] = assay: Reduced histamine-induced bronchoconstriction in anesthetized guinea pig at 0.3 mg/kg intravenous dose; assay type: functional
Cavia porcellus [6] = assay: Change in heart rate in guinea pigs after 0.3 mg/kg intravenous dose; assay type: functional; in short: as §2
Cavia porcellus [7] = assay: Reduced histamine-induced bronchoconstriction in anesthetized guinea pig at 1 mg/kg intravenous dose; assay type: functional; in short: as §3
Cavia porcellus [8] = assay: Change in heart rate in guinea pigs after 1 mg/kg intravenous dose; assay type: functional; in short: as §2
Cavia porcellus [9] = assay: Inhibition of antigen-induced bronchoconstriction in anesthetized guinea pig at 3 mg/kg intravenous dose; assay type: functional
Cavia porcellus [10] = assay: Inhibition of histamine-induced bronchoconstriction in anesthetized guinea pig at 3 mg/kg intravenous dose
Cavia porcellus [11] = assay: Reduced histamine-induced bronchoconstriction in anesthetized guinea pig at 0.03 mg/kg intravenous dose; assay type: functional
Cavia porcellus [12] = assay: Reduced histamine-induced bronchoconstriction in anesthetized guinea pig at 0.1 mg/kg intravenous dose; assay type: functional
Cavia porcellus [13] = assay: Change in heart rate in guinea pigs after 0.1 mg/kg intravenous dose; assay type: functional; in short: as §2
Cavia porcellus [14] = assay: Change in heart rate in guinea pigs after 0.03 mg/kg intravenous dose; assay type: functional; in short: as §2
Cavia porcellus [15] = assay: Inhibition of histamine-induced bronchoconstriction in anesthetized guinea pig at 0.03 mg/kg intravenous dose
Cavia porcellus [16] = assay: (§4) Inhibition of antigen-induced bronchoconstriction in anesthetized guinea pig at 0.1 mg/kg intravenous dose; assay type: functional
Cavia porcellus [17] = assay: Change in guinea pig heart rate after intravenous administration of 0.1 mg/kg; assay type: functional; in short: as §2
Cavia porcellus [18] = assay: as §4; assay type: functional; remark: listed apart in the source
Phosphodiesterase 1 = Phosphodiesterase 1 (Homo sapiens, UniProt P54750+Q01064+Q14123); assay: Inhibition of Phosphodiesterase 1 from guinea pig cardiac ventricle; assay type: protein assay, Cavia porcellus; details: target entry is the homologue from another species
In short: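 PDE I pooled from DEAE-Sepharose fractions of guinea pig cardiac ventricle homogenate (pH 6.5 buffer with protease inhibitors, sodium acetate gradient). Assay buffer 40 mM Tris-HCl pH 8.0, 5 mM MgCl2, 4 mM 2-mercaptoethanol. Substrate [3H]cAMP or [3H]cGMP at 1.0 μM, hydrolysis kept ≤20%. Run 20 min at 30 °C, inhibitors in DMSO. Triplicates at 3–4 concentrations, IC50 read graphically from means.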

Phosphodiesterase 3 [19] = biological target: T1, Phosphodiesterase 3; assay: Inhibition of Phosphodiesterase 3 from guinea pig cardiac ventricle; assay type: protein assay, Cavia porcellus; details: target entry is the homologue from another species; in short: as §1
[20] = Inhibition of Phosphodiesterase 5 from guinea pig lung; parameters: species or system Cavia porcellus; in short: as §1
[21] = Inhibition of Phosphodiesterase 4 from guinea pig lung; parameters: species or system Cavia porcellus; in short: as §1
Cavia porcellus [22] = assay: Inhibition of histamine-induced bronchoconstriction in anesthetized guinea pig at 0.1 mg/kg intravenous dose

SMILES | IC50 (Phosphodiesterase 4) [µM] | IC50 (Phosphodiesterase 3 [3]) [µM] | IC50 [4] [µM] | Heart rate (Cavia porcellus [6]) [beats min-1] | also measured
COc1cc2cc3c(c(-c4cc(OC)c(OC)c(OC)c4)c2cc1OC)C(=O)OC3 | 0.5 | – | – | – | –
COc1cc2cc(CO)c(CO)c(-c3cc(OC)c(OC)c(OC)c3)c2cc1OC | 0.3 | 0.9 | 60 | – | Delta beats/min (Cavia porcellus [1]): 79; Reduction (Cavia porcellus [2]): 89%
COc1cc2cc(CO)c(CO)c(Cc3cc(OC)c(OC)c(OC)c3)c2cc1OC | 5 | 8 | 40 | – | –
CCCCn1ccc(-c2c(CO)c(CO)cc3cc(OCC)c(OCC)cc23)cc1=O | 0.03 | 50 | – | -5 | Reduction (Cavia porcellus [5]): 47%
COc1cc2cc(CO)c(CO)c(C3=CC=NC(=O)C3)c2cc1OC | 0.2 | 20 | > 100 | – | –
COc1cc2cc(CO)c(CO)c(-c3ccn(C)c(=O)c3)c2cc1OC | 0.6 | 20 | – | – | –
CCOc1cc2cc(CO)c(CO)c(-c3ccn(CCOC)c(=O)c3)c2cc1OC | 0.45 | 7 | – | 4 | Heart rate (Cavia porcellus [1]): 6 beats min-1; Reduction (Cavia porcellus [5]): 30%; Reduction (Cavia porcellus [7]): 76%; Reduction (Cavia porcellus [2]): 98%; Heart rate (Cavia porcellus [8]): 7 beats min-1
CCOc1cc2cc(CO)c(CO)c(-c3cc(N)c(OC)c(OC)c3)c2cc1OCC.Cl | 0.05 | 20 | 50 | – | ED50 (Cavia porcellus [9]): > 10 mg/kg; Reduction (Cavia porcellus [5]; 0.3 mg/kg): 45% and 90%; Reduction (Cavia porcellus [7]): 69%; Heart rate (Cavia porcellus [8]): 1 beats min-1; ED50 (Cavia porcellus [10]): 0.39 mg/kg
COc1cc2cc(CO)c(CO)c(-c3cc(OC)c(OC)c(C(=O)N(C)C)c3)c2cc1OC | 0.005 | 0.06 | > 100 | 50 | Reduction (Cavia porcellus [11]): 59%; Reduction (Cavia porcellus [12]): 83%; Reduction (Cavia porcellus [5]): 69%; Heart rate (Cavia porcellus [13]): 28 beats min-1; Heart rate (Cavia porcellus [14]): 1 beats min-1; ED50 (Cavia porcellus [15]): 0.03 mg/kg
COCCn1ccc(-c2c(CO)c(CO)cc3cc(OC)c(OC)cc23)cc1=O | 0.5 | 14 | – | 3 | ED50 (Cavia porcellus [16]): 0.16 mg/kg; Reduction (Cavia porcellus [12]): 34%; Reduction (Cavia porcellus [2]): 70%; Heart rate (Cavia porcellus [13]): 1 beats min-1
COc1cc2cc(CO)c(CO)cc2cc1OC | 20 | > 100 | > 100 | – | –
COc1cc2cc(CO)c(CO)c(-c3cc(OC)c(OC)c(S(C)(=O)=O)c3)c2cc1OC | 0.05 | 0.09 | 100 | -7 | Reduction (Cavia porcellus [11]): 34%; Reduction (Cavia porcellus [12]): 57%; Reduction (Cavia porcellus [5]): 71%; Heart rate (Cavia porcellus [13]): 1 beats min-1; Heart rate (Cavia porcellus [14]): 3 beats min-1; ED50 (Cavia porcellus [15]): 0.093 mg/kg
CCOc1cc2cc(CO)c(CO)c(-c3ccn(CCOC)c(=O)c3)c2cc1OCC | 0.057 | 57 | – | 5 | ED50 (Cavia porcellus [16]): 0.08 mg/kg; Heart rate (Cavia porcellus [1]): 5 beats min-1; Reduction (Cavia porcellus [12]): 60%; Reduction (Cavia porcellus [5]): 92%; Heart rate (Cavia porcellus [17]): 5 beats min-1; ED50 (Cavia porcellus [18]): 2.3 mg/kg
COc1cc(-c2c(CO)c(CO)cc3cc4c(cc23)OCO4)cc(OC)c1OC | > 30 | > 100 | > 100 | – | –
COc1ccc(-c2c(CO)c(CO)cc3cc(OC)c(OC)cc23)cc1OC | 0.2 | 1 | – | – | –
COc1cc2cc(CO)c(CO)c(-c3cc(NC(C)=O)c(OC)c(OC)c3)c2cc1OC | 0.07 | 2 | 100 | – | –
COc1ccc2c(-c3cc(OC)c(OC)c(OC)c3)c(CO)c(CO)cc2c1 | 40 | 20 | 30 | – | –
COc1ccc(C2CNC(=O)C2)cc1OC1CCCC1 (centres undefined) [ROLIPRAM] | – | – | – | – | ED50 (Cavia porcellus [16]): 19 mg/kg; Reduction (Cavia porcellus [12]): 79%; Reduction (Cavia porcellus [7]): 72%; Heart rate (Cavia porcellus [13]): 9 beats min-1; Heart rate (Cavia porcellus [8]): 3 beats min-1; IC50 (Phosphodiesterase 1): > 100 µM; IC50 (Phosphodiesterase 3 [19]): > 100 µM; IC50 [20]: > 100 µM; IC50 [21]: 1.9 µM; ED50 (Cavia porcellus [22]): 0.01 mg/kg
